ChEMBL document CHEMBL4513216, “Probing the Open Global Health Chemical Diversity Library for Multistage-Active Starting Points for Next-Generation Antimalarials” (ACS Infect Dis, 2020)

Assay: Toxicity liver stage against HepG2, at 10uM
Type: cell-based
Parameters: test concentration 10 uM, cell line HepG2-A16-CD81EGFP
Details: human, HepG2-A16-CD81EGFP cells; read-out: INHIBITION
How it was run: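 Uninfected HepG2-A16-CD81EGFP cells, 3 × 10^3 per well, 1536-well, plated on prespotted compound at 10 μM final, parasite-free screening media added to match infected plates; puromycin 10 μM positive, DMSO 0.5% negative; run in parallel with 48 h PbLuc assay at 37 °C, 5% CO2; viability by CellTiter-Glo luminescence, normalized to controls.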

SMILES	cytotoxicity at 10 µM [%]
O=S(=O)(NC[C@H]1C[C@@H]2CCN1C[C@@H]2CN1CCCC1)c1ccc(Cl)cc1	-4.38
CC(C)c1nn(CC(=O)N2CCCC2)c(=O)c2c1cnn2C(C)(C)C	1.12
Cn1cccc1C(O)CNC(=O)c1ccc2nsnc2c1 (stereo not given)	4.4
O=S(=O)(NCC1CCN(c2cnccn2)CC1)c1ccc(F)c(Cl)c1	11.6
O=C1CCC2(CCN(S(=O)(=O)c3ccccc3)CC2)N1CC1CC1	3.41
CCN(CC)[C@@H]1CN(S(=O)(=O)c2cn(C)cn2)[C@@H]2CCCO[C@H]12	-147
Cc1ccc(N2CC3(CCN(S(=O)(=O)C4CC4)C3)C2)nn1	10.6
O=C(NC1CC1)N1CCc2ccc(=O)n(CC3CC3)c2CC1	-4.63
CN1CCCc2sc(C(=O)NC3CC3)nc21	-149
O=S(=O)(C1CC1)N1CCCC2(COCCN(c3nncs3)C2)C1 (stereo not given)	5.22
CC(C)N1CCc2onc(Cn3cccn3)c2C1	5.44
Cc1noc(C2CCC3(CCN(C(=O)c4sccc4C)CC3)O2)n1 (stereo not given)	8.94
CCOC[C@H]1CC[C@H]2[C@H](CCN2C(=O)c2cnccn2)O1	2.22
O=C1NC(c2ccccc2)=N[C@@]12CC[C@@H]1CN(Cc3nccs3)C[C@@H]12	6.37
Cn1cccc1C(=O)N1CC[C@H]2[C@H](CO[C@H]2CNS(C)(=O)=O)C1	-2.94
Cc1occc1C(=O)N1CCCC2(CCN(c3ccccc3)C2=O)C1 (stereo not given)	-5.5
Cc1nc(C)c2c(n1)CCN(Cc1ccco1)CC2	-0.141
CCS(=O)(=O)N1CCc2onc(CNc3ncccn3)c2C1	-0.748
COc1ccc(C2OC(COc3ccccc3Br)=NN2C(C)=O)cc1 (stereo not given)	3.56
N#Cc1cc(C#N)c(SCC(=O)NCc2ccc(F)cc2)nc1N	0.0723
CC(C)Cc1noc(C2CCCN(C(=O)CCc3cnn(C)c3)C2)n1 (stereo not given)	0.297
Cc1cccc(CNC(=O)CC2CCN(C(=O)C(C)C)CC2)n1	7.45

SMILES	cytotoxicity at 10 µM [%]
COCCNc1nnc(-c2cnc(C)cn2)s1	4.22
COc1ccccc1C1Cn2ccnc2CN1Cc1c[nH]nc1C (stereo not given)	-3.85
CN(C)c1cccc(C2CCCN2S(=O)(=O)c2cn(C)cn2)n1 (stereo not given)	-28.7
CC(=O)N1CCn2c(nnc2C2CCCCN2C(C)=O)C1 (stereo not given)	-28.1
Cc1ccc2nc(C(=O)N3CCCC[C@]4(C)NC(=O)CCC[C@H]34)cn2c1	-9.99
CC(=O)Nc1cc(C(C)(C)C)sc1C#N	10.3
Cc1ccnc(NC(=O)c2cc(C)oc2C)c1	-4.57
c1ccc(-c2nnc3n2CCN(c2nc(C4CC4)ns2)C3)cc1	0.38
OC(CNCCc1nnc2ccccn12)c1ccc(F)c(F)c1 (stereo not given)	2.52
CC(C1CC1)N(C)Cc1nnc(-c2ccc(Br)s2)o1 (stereo not given)	-11.2
NC(=O)c1cnn2c1NCC(CNCC1(c3ccccc3)CCC1)C2 (stereo not given)	-7.73
Cc1ccc(C)c(C(=O)NC2CCC(N3C(=O)CCC3=O)CC2)c1 (stereo not given)	3.38
Cc1nn(C(C)(C)C)c(=O)n1CC(=O)NCC(F)(F)F	-1.32
COc1ncccc1CNC(=O)c1csc(Br)c1	-8.03
CNS(=O)(=O)Cc1cccc(CNc2ccc(C#N)cn2)c1	-11.2
COC(=O)CCNC(=O)c1ccc(NC(=O)N(C)CC(C)C)cc1	9.13
CC(C)C(=O)NCc1ccccc1NS(=O)(=O)c1ccccc1	9.05
COCc1ccccc1C(=O)N1CCC(CNC(=O)OC(C)(C)C)C1 (stereo not given)	10.1
O=C(CN1CCOC(c2ccccc2C(F)(F)F)C1)NC1CC1 (stereo not given)	3.02
O=C(NCCNS(=O)(=O)c1ccc2c(c1)CCC2)c1ccccc1	9.36
Cn1ccnc1CNc1c(F)cccc1-n1cccn1	-5.2
CCc1nnc2n1CCN(Cc1csc(-c3ncccn3)n1)C2	-2.33

SMILES	cytotoxicity at 10 µM [%]
Cc1ccc(C)c(CC(=O)Nc2cnccc2SCCCO)c1	21.2
CCOc1cccc(NC(=O)c2cscn2)n1	-3.59
COC(=O)c1cnc(C(=O)N(c2ccc(OC)c(F)c2)C(C)C)cn1	-1.23
NS(=O)(=O)CCN1CCOC(c2ccc(Cl)cc2)C1 (stereo not given)	-0.317
CCCS(=O)(=O)CCN1CCOC(c2ccsc2)C1 (stereo not given)	-2.69
CCN(C(=O)c1ccccc1I)C1CC(=O)NC1=O (stereo not given)	-3.86
O=C(Nc1cc(-c2ccccc2)on1)N1CC[C@H](O)C1	4.98
NC(=O)CCSCc1cc(Br)cc2cccnc12	-7.68
COC(=O)c1cccc(CNC(=O)c2cc(C(C)C)n(C)n2)c1	-3.26
CSc1sc(NC(=O)C2CCCN(C(N)=O)C2)nc1C (stereo not given)	6.08
CC(=O)NC(C(=O)N(C)Cc1nnc2n1CCC2)C(C)C (stereo not given)	-7.85
Cn1cc(C2CCCN2c2ncnc3[nH]ccc23)cn1 (stereo not given)	-9.59
Cc1noc(C)c1CN(C)C(=O)NC(C)c1cccs1 (stereo not given)	1.41
CC1CCC(NS(=O)(=O)CC(=O)Nc2ccccc2N2CCCC2)CC1 (stereo not given)	3.75
Cc1ncc(CNC(=O)NC2CCN(C3CCCC3)CC2)s1	-9.01
CC(C(N)=O)N(C)CCCc1cc(-c2ccc(F)cc2)n(C)n1 (stereo not given)	-4.87
CN(CC(F)F)C(=O)c1cn(-c2ccc(Br)cc2)cn1	1.73
Cc1ccc(Sc2nccn(C)c2=O)cc1	4.8
O=C(NCCOc1ccc(F)c(F)c1)NCc1cccc(CO)c1	-8.86
CC(=O)Nc1cccc(OCCNC(=O)N(C)Cc2ccco2)c1	-9.29
Cc1cccc(NC(=O)c2sccc2C)n1	-1.45
COC(=O)N1CCC(Oc2ccc(C(=O)NCCN(C)C)cc2Cl)CC1	-6.34

SMILES	cytotoxicity at 10 µM [%]
CCOc1cccc(C(=O)N2CCC3(CC2)[C@H](O)C[C@@H]3OC)c1	2.01
Cc1n[nH]c(C)c1CCc1n[nH]c(=O)n1Cc1cccs1	-146
Cc1cc2cccc(C(=O)N3CC[C@](C)(O)[C@H](C)C3)c2o1	4
Cc1ccc2cc(C3(O)CCN(C(=O)[C@@H]4CCCCN4)CC3)ccc2n1	-0.456
CCOC(=O)N1CCC2(CCCN(C3CCOCC3)C2=O)C1 (stereo not given)	-133
CC(=O)N1CCC(C(=O)NC2CC(C)(C)Oc3cc(C)ccc32)CC1 (stereo not given)	-5.41
c1ccc(Cc2nc(C3CC3)nn2-c2ccc3c(c2)OCCO3)nc1	2.6
Cc1c(Cl)c(C(=O)N2CC(c3cccnc3)C2)nn1C	-5.23
Cc1nn(-c2ccccc2)c(C)c1-c1ccnc(N2CCCOCC2)n1	-11.3
O=C1CCC2(CCN(CC[C@@H](O)c3ccccc3)CC2)CN1CC1CC1	4.51
O=C(O)[C@@H]1CN(C(=O)c2ccc3[nH]nnc3c2)C[C@H]1c1ccccc1	-130
Cc1ccc(C)c2c(C)c(C(=O)NCCCn3cnnc3)[nH]c12	6.28
COCc1noc(CNc2nc(C3CCCC3)nc3c2CCNCC3)n1	0.0228
O[C@H]1[C@H](n2cc(CN3CCCC3)nn2)c2ccccc2C12CCNCC2	-3.76
COCc1cc(NCCc2ccc(F)cc2)n2nccc2n1	-12.6
CC(C(=O)N1CCCC1)N1CCC(c2nccn2Cc2cscn2)CC1 (stereo not given)	2.79
Cc1cc(I)c2c(c1)C(=O)C(CN1CCCC1)(CN1CCCC1)CO2	-6.86
Cc1ccc(O)c(C(=O)N2CCOCC2c2c(C)nn(C)c2C)c1 (stereo not given)	-8.53
CC(NC(=O)NCc1ccoc1)c1ccc2c(c1)CC(=O)N2 (stereo not given)	-1.82
O=C(CN1CCOC(CNc2cccnn2)C1)N1CCCCC1 (stereo not given)	5.18
Cc1csc(N2CCCN(C(=O)Cn3cncn3)CC2)n1	-3.27
Cc1ccccc1C1(C(=O)NCCN(C(C)C)C(C)C)CCOCC1	-6.51

SMILES	cytotoxicity at 10 µM [%]
Cn1cc(CC2CCN(C(=O)NCc3cccc(C(N)=O)c3)C2)cn1 (stereo not given)	-4.25
COC1CCN(C(=O)Cc2csc(-c3ccccc3)n2)CC1	-6.75
CCOCC(O)CN1CCN(C(=O)Cc2cccc(C)c2)CC1 (stereo not given)	-7.1
c1ccc(OCCNC2CCCN(Cc3noc(C4CC4)n3)C2)cc1 (stereo not given)	-13.6
CS(=O)(=O)c1cccc(C(N)c2ccc(Cl)cc2)c1 (stereo not given)	-16.1
Cc1nn(C)c(N(C)C)c1CNCc1ccnc(N2CCCCC2)c1	-9.32
COc1ccc(Cl)cc1CC(=O)N1CCN(CC(C)(C)O)CC1	-4.21
CC(C)CCCNC(=O)Nc1ccc(Cl)c(C(N)=O)c1	-0.252
CCn1ccnc1CN1CCCC1Cn1cc(C)cn1 (stereo not given)	-14.3
CC(C)c1nc2c(n1C)CCN(CC(=O)Nc1cccnc1)C2	-9.52
CCN(Cc1ccccc1)Cc1nc2c(cnn2C)c(=O)[nH]1	2.86
CC(=O)NC1CCCN(C(=O)NCc2cccnc2)C1 (stereo not given)	-10.5
Cc1cccc(-c2noc(CN3CCc4nn(C)c(=O)cc4C3)n2)c1	5.15
CN1CCCC(c2cncc(C(=O)NCc3ccccc3Cl)n2)C1 (stereo not given)	-2.82
CC(C)Nc1cccc(CC2CCN(C)C2)n1 (stereo not given)	-27.6
COCC1c2c(cnn2CC2CC2)CCN1Cc1ccc(C)o1 (stereo not given)	-0.201
CCO[C@H]1CCN(S(=O)(=O)c2cn(C)cn2)[C@H]1Cc1ccccc1	7.95
CS(=O)(=O)N1CCC2(CC1)COC(COc1cccnc1)C2 (stereo not given)	7.61
CCN(C)c1ncnc2c1CCN(C(=O)c1ccccn1)CC2	-2.23
CNC(=O)[C@H]1C[C@H]2OCC[C@H]2N(CCOc2ccc(Cl)cc2)C1	-104
O=C(NCC1CCOCC1)[C@@H]1CC[C@@H]2[C@@H](CCN2Cc2ccncc2)O1	4.85
COCCOC(=O)N1C[C@@H]2CC[C@H]1CN(C1Cc3ccccc3C1)C2	1.06
